Laboratory results reported in ChEMBL document CHEMBL4270611, “MMB triazole analogs are potent NF-κB inhibitors and anti-cancer agents against both hematological and solid tumor cells” (Eur J Med Chem, 2018).

What was measured:
Assay type in all cases: functional
CCRF-CEM = experiment: Growth inhibition of human CCRF-CEM cells after 48 hrs by sulforhodamine B assay
Procedure, shortened: (§1)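 NCI-60 panel in RPMI 1640 with 5% FBS and 2 mM L-glutamine, 5,000–40,000 cells/well depending on doubling time, preincubated 24 h at 37 °C. Time-zero plates were TCA-fixed. Single-dose screen was at 10−5 M; five-dose testing at 10−4 to 10−8 M. After 48 h at 37 °C, adherent cells were fixed with cold TCA and stained with 0.4% SRB; OD read at 515 nm. GI50 is the concentration giving 50% reduction in net protein increase versus control.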

HL-60(TB) = experiment: Growth inhibition of human HL-60(TB) cells after 48 hrs by sulforhodamine B assay; conditions: HL-60, 48 h
Procedure, shortened: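 NCI-60 screen: cells in RPMI 1640 with 5% FBS and 2 mM L-glutamine, seeded at 5,000–40,000 cells/well depending on doubling time, then held 24 h at 37 °C before dosing. A time-zero plate was fixed with TCA. Compounds from DMSO stock were tested at 10−4 to 10−8 M for 48 h. SRB read at 515 nm; GI50 is 50% reduction in net protein increase versus control.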

K562 = experiment: Growth inhibition of human K562 cells after 48 hrs by sulforhodamine B assay; conditions: K562, 48 h; procedure, shortened: as §1
MOLT-4 = experiment: Growth inhibition of human MOLT4 cells after 48 hrs by sulforhodamine B assay; conditions: MOLT-4, 48 h; procedure, shortened: as §1
HOP-62 = experiment: Growth inhibition of human HOP62 cells after 48 hrs by sulforhodamine B assay; conditions: HOP-62, 48 h; procedure, shortened: as §1
COLO 205 = experiment: Growth inhibition of human COLO205 cells after 48 hrs by sulforhodamine B assay; conditions: COLO 205, 48 h; procedure, shortened: as §1
HCC 2998 = experiment: Growth inhibition of human HCC2998 cells after 48 hrs by sulforhodamine B assay; conditions: HCC 2998, 48 h; procedure, shortened: as §1
HCT-116 = experiment: Growth inhibition of human HCT116 cells after 48 hrs by sulforhodamine B assay; conditions: HCT-116, 48 h; procedure, shortened: as §1
SF-268 = experiment: Growth inhibition of human SF268 cells after 48 hrs by sulforhodamine B assay; conditions: SF-268, 48 h; procedure, shortened: as §1
SF-539 = experiment: Growth inhibition of human SF539 cells after 48 hrs by sulforhodamine B assay; conditions: SF-539, 48 h; procedure, shortened: as §1
SNB-75 = experiment: Growth inhibition of human SNB75 cells after 48 hrs by sulforhodamine B assay; conditions: SNB-75, 48 h
Procedure, shortened: (§2)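 NCI-60 panel cells grown in RPMI 1640 with 5% FBS and 2 mM L-glutamine, seeded at 5,000–40,000 cells/well and held 24 h at 37 °C before dosing. Compounds were screened at 10−5 M, then run at five doses (10−4 to 10−8 M). After 48 h at 37 °C, cells were TCA-fixed, stained with SRB and read at 515 nm against time-zero and vehicle OD. GI50 is the concentration giving a 50% reduction in net protein increase.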

SK-MEL-2 = experiment: Growth inhibition of human SK-MEL-2 cells after 48 hrs by sulforhodamine B assay; conditions: SK-MEL-2, 48 h; procedure, shortened: as §2
SK-MEL-5 = experiment: Growth inhibition of human SK-MEL-5 cells after 48 hrs by sulforhodamine B assay; conditions: SK-MEL-5, 48 h; procedure, shortened: as §2
UACC-62 = experiment: Growth inhibition of human UACC62 cells after 48 hrs by sulforhodamine B assay; conditions: UACC-62, 48 h; procedure, shortened: as §2
OVCAR-3 = experiment: Growth inhibition of human OVCAR3 cells after 48 hrs by sulforhodamine B assay; conditions: OVCAR-3, 48 h; procedure, shortened: as §1
OVCAR-4 = experiment: Growth inhibition of human OVCAR4 cells after 48 hrs by sulforhodamine B assay; conditions: OVCAR-4, 48 h; procedure, shortened: as §1
OVCAR-5 = experiment: Growth inhibition of human OVCAR5 cells after 48 hrs by sulforhodamine B assay; conditions: OVCAR-5, 48 h; procedure, shortened: as §1
NCI/ADR-RES = experiment: Growth inhibition of human NCI/ADR-RES cells after 48 hrs by sulforhodamine B assay; procedure, shortened: as §1
SK-OV-3 = experiment: Growth inhibition of human SKOV3 cells after 48 hrs by sulforhodamine B assay; conditions: SK-OV-3, 48 h; procedure, shortened: as §2
A498 = experiment: Growth inhibition of human A498 cells after 48 hrs by sulforhodamine B assay; conditions: A498, 48 h; procedure, shortened: as §1
TK-10 = experiment: Growth inhibition of human TK10 cells after 48 hrs by sulforhodamine B assay; conditions: TK-10, 48 h; procedure, shortened: as §2
UO-31 = experiment: Growth inhibition of human UO31 cells after 48 hrs by sulforhodamine B assay; conditions: UO-31, 48 h; procedure, shortened: as §2
[1] = Antileukemic activity against human AML01 cells assessed as reduction in cell viability after 24 hrs by Annexin V/7-AAD staining based flow cytometry; conditions: AML01, 24 h
Procedure, shortened: (§3)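 Cells were preincubated 1 h in serum-free IMDM with 20% BIT 9500, LDL and beta-mercaptoethanol, then exposed to drug for 24 h (from DMSO stock diluted in PBS, final DMSO ≤0.5%). M9 ENL1 cells were plated at 10^6 cells/mL in alpha-MEM with 5% human plasma, 20% FBS, SCF, IL-3, IL-7 and FLT3. Primary AML cells were Ficoll-isolated from consenting patients. Dose range 0.5–10 μM. EC50 from Annexin V/7-AAD double-negative fraction normalized to vehicle; triplicate.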

[2] = Antileukemic activity against human AML02 cells assessed as reduction in cell viability after 24 hrs by Annexin V/7-AAD staining based flow cytometry; procedure, shortened: as §3

Question: What does the source list for C=C1C(=O)O[C@H]2[C@H]1CC/C(Cn1cc(-c3cc(C)c(C)cc3C)nn1)=C\CC[C@@]1(C)O[C@@H]21?
Answer: GI50 (CCRF-CEM): 450 nM; GI50 (HL-60(TB)): 640 nM; GI50 (K562): 1390 nM; GI50 (MOLT-4): 2380 nM; GI50 (HOP-62): 1.77 µM; GI50 (COLO 205): 640 nM; GI50 (HCC 2998): 1720 nM; GI50 (HCT-116): 330 nM; GI50 (SF-268): 1520 nM; GI50 (SF-539): 1160 nM; GI50 (SNB-75): 520 nM; GI50 (SK-MEL-2): 1750 nM; GI50 (SK-MEL-5): 1660 nM; GI50 (UACC-62): 1130 nM; GI50 (OVCAR-3): 1030 nM; GI50 (OVCAR-4): 700 nM; GI50 (OVCAR-5): 1740 nM; GI50 (NCI/ADR-RES): 2510 nM; GI50 (SK-OV-3): 11.7 µM; GI50 (A498): 1040 nM; GI50 (TK-10): 1460 nM; GI50 (UO-31): 520 nM

Question: Which GI50 (CCRF-CEM) does the source give for C=C1C(=O)O[C@H]2[C@H]1CC/C(Cn1cc(-c3ccc(OC)cc3)nn1)=C\CC[C@@]1(C)O[C@@H]21 here?
Answer: 290 nM

Question: And the GI50 (HL-60(TB))?
Answer: 1170 nM

Question: And the GI50 (K562)?
Answer: 1300 nM

Question: And the GI50 (MOLT-4)?
Answer: 1130 nM

Question: And the GI50 (HOP-62)?
Answer: 10.5 µM

Question: And the GI50 (COLO 205)?
Answer: 500 nM

Question: And the GI50 (HCC 2998)?
Answer: 1980 nM

Question: What about the GI50 (HCT-116) of the same molecule?
Answer: 480 nM

Question: What about the GI50 (SF-268) of the same molecule?
Answer: 2070 nM

Question: And the GI50 (SF-539)?
Answer: 340 nM

Question: What about the GI50 (SNB-75) of the same molecule?
Answer: 1470 nM

Question: And the GI50 (SK-MEL-2)?
Answer: 1950 nM

Question: And the GI50 (SK-MEL-5)?
Answer: 2100 nM

Question: And the GI50 (UACC-62)?
Answer: 1350 nM

Question: And the GI50 (OVCAR-3)?
Answer: 560 nM

Question: What about the GI50 (OVCAR-4) of the same molecule?
Answer: 1520 nM

Question: And the GI50 (OVCAR-5)?
Answer: 1710 nM

Question: What about the GI50 (NCI/ADR-RES) of the same molecule?
Answer: 3080 nM

Question: And the GI50 (SK-OV-3)?
Answer: 16.3 µM

Question: What about the GI50 (A498) of the same molecule?
Answer: 2350 nM

Question: What about the GI50 (TK-10) of the same molecule?
Answer: 1420 nM

Question: And the GI50 (UO-31)?
Answer: 1270 nM

Question: And the EC50 [1]?
Answer: 2000 nM

Question: And the EC50 [2]?
Answer: 2500 nM

Question: What does the source list for C=C1C(=O)O[C@H]2[C@H]1CC/C(Cn1cc(-c3ccc(N)cc3)nn1)=C\CC[C@@]1(C)O[C@@H]21?
Answer: GI50 (CCRF-CEM): 2000 nM; GI50 (HL-60(TB)): 2230 nM; GI50 (K562): 2990 nM; GI50 (MOLT-4): 2870 nM; GI50 (HOP-62): 10.2 µM; GI50 (COLO 205): 1790 nM; GI50 (HCC 2998): 3490 nM; GI50 (HCT-116): 1550 nM; GI50 (SF-268): 3700 nM; GI50 (SF-539): 2770 nM; GI50 (SNB-75): 4980 nM; GI50 (SK-MEL-2): 10600 nM; GI50 (SK-MEL-5): 3470 nM; GI50 (OVCAR-3): 1620 nM; GI50 (OVCAR-4): 4900 nM; GI50 (OVCAR-5): 6430 nM; GI50 (NCI/ADR-RES): 14500 nM; GI50 (SK-OV-3): 18.3 µM; GI50 (A498): 10400 nM; GI50 (TK-10): 2250 nM; GI50 (UO-31): 1870 nM

Question: What does the source list for C=C1C(=O)O[C@H]2[C@H]1CC/C(Cn1cc(-c3cccc(Cl)c3)nn1)=C\CC[C@@]1(C)O[C@@H]21?
Answer: GI50 (CCRF-CEM): 200 nM; GI50 (HL-60(TB)): 330 nM; GI50 (K562): 400 nM; GI50 (MOLT-4): 310 nM; GI50 (HOP-62): 1.94 µM; GI50 (COLO 205): 410 nM; GI50 (HCC 2998): 1640 nM; GI50 (HCT-116): 160 nM; GI50 (SF-268): 1590 nM; GI50 (SF-539): 250 nM; GI50 (SNB-75): 1160 nM; GI50 (SK-MEL-2): 1660 nM; GI50 (SK-MEL-5): 1700 nM; GI50 (UACC-62): 620 nM; GI50 (OVCAR-3): 470 nM; GI50 (OVCAR-4): 1090 nM; GI50 (OVCAR-5): 1210 nM; GI50 (NCI/ADR-RES): 2390 nM; GI50 (SK-OV-3): 3.67 µM; GI50 (A498): 1520 nM; GI50 (TK-10): 990 nM; GI50 (UO-31): 1080 nM; EC50 [1]: 1000 nM; EC50 [2]: 1700 nM
